Assay results pooled from the literature.
Lines come from different studies, so protocols differ.
PIK3CA: Phosphatidylinositol 4,5-bisphosphate 3-kinase catalytic subunit alpha isoform (PIK3CA, Homo sapiens, UniProt P42336)
PIK3CA E545K: Phosphatidylinositol 4,5-bisphosphate 3-kinase catalytic subunit alpha isoform (PIK3CA, Homo sapiens, UniProt P42336, E545K)
PIK3CA H1047L: Phosphatidylinositol 4,5-bisphosphate 3-kinase catalytic subunit alpha isoform (PIK3CA, Homo sapiens, UniProt P42336, H1047L)
PIK3CA E545A: Phosphatidylinositol 4,5-bisphosphate 3-kinase catalytic subunit alpha isoform (PIK3CA, Homo sapiens, UniProt P42336, E545A)
PIK3CA M1043I: Phosphatidylinositol 4,5-bisphosphate 3-kinase catalytic subunit alpha isoform (PIK3CA, Homo sapiens, UniProt P42336, M1043I)
PIK3CA E542K: Phosphatidylinositol 4,5-bisphosphate 3-kinase catalytic subunit alpha isoform (PIK3CA, Homo sapiens, UniProt P42336, E542K)
PIK3CA C420R: Phosphatidylinositol 4,5-bisphosphate 3-kinase catalytic subunit alpha isoform (PIK3CA, Homo sapiens, UniProt P42336, C420R)

SMILES	target	assay	conditions	quantity	result
C/C=C/C(=O)CCCCCC(=O)N1CCN(c2nc(-c3cnc(N)nc3C(F)F)nc(N3CCOCC3)n2)CC1	PIK3CA	cell-free assay, TR-FRET		kinact	0.0153 s⁻¹
Cc1ccc(C(=O)NCc2ccsc2)cc1C#Cc1cn(C(C)C)c2ncnc(N)c12	Phosphatidylinositol 4,5-bisphosphate 3-kinase catalytic subunit alpha isoform, with p85 (PIK3CA, Homo sapiens, UniProt P42336, E542K)	enzyme activity, inhibitor	1 µM	activity vs control	100%
CN(C)c1ncnc(-c2ccc3nc(Nc4cc(CN5CCN(C(=O)CC(F)(F)F)CC5)ccn4)[nH]c3c2)c1Cl	PIK3CA E545K	cell-free assay, competition with immobilised ligand	1 µM	remaining binding	76%
CC(C)=CC(=O)CCCC(=O)N1CCN(c2nc(-c3cnc(N)nc3C(F)F)nc(N3CCOCC3)n2)CC1	PIK3CA	ligand displacement, TR-FRET		kinact/KI	3210 M⁻¹ s⁻¹
N[C@@H]1CCN(c2nccc(-c3cnn4ncccc34)n2)C1	PIK3CA H1047L	binding	1 µM	remaining binding	100%
CCCOc1ccc([C@@H]2[C@@H](C(=O)O)[C@H](c3ccc4c(c3)OCO4)CN2CC(=O)Nc2c(CC)cccc2CC)cc1	PIK3CA E545A	cell-free assay, competition with immobilised ligand	1 µM	remaining binding	92%
Nc1ncnc2occ(-c3ccc(NC(=O)Nc4cc(C(F)(F)F)ccc4F)cc3)c12	PIK3CA M1043I	cell-free assay, inhibitor	20 µM	remaining signal	100%
CCCCNc1ncc2c(-c3ccc(F)cc3)nn(C[C@H]3CC[C@H](N)CC3)c2n1	PIK3CA	target engagement in cells, inhibitor, chemoproteomics	20 mM	inhibition	70.8%
O=c1nc(-c2ccccn2)sc2ccccc12	PIK3CA E542K	cell-free assay, competition with immobilised ligand	1 µM	remaining binding	89%
C=CC(=O)N1CCC(C(=O)N(C)CCCC(=O)N2CCN(c3nc(-c4cnc(N)nc4C(F)F)nc(N4CCOCC4)n3)CC2)CC1	PIK3CA	cell-free assay, TR-FRET		kinact	0.000406 s⁻¹
C[C@@H]1CCN(c2nccc(-c3cnn4ncccc34)n2)C1	PIK3CA	binding	1 µM	remaining binding	100%
Cc1ccc(C(=O)Nc2ccc(CN3CCN(C)CC3)c(C(F)(F)F)c2)cc1C#Cc1cnc2cccnn12	PIK3CA E545K	enzyme activity, inhibitor	23.5 nM	remaining activity	88%
COc1cccc2c(NCc3ccccc3)nc(-n3c(N)nc4ccccc43)nc12	PIK3CA	target engagement in cells, inhibitor, chemoproteomics	20 mM	inhibition	5.6%
c1cnn2ncc(-c3ccnc(N4CCC45COC5)n3)c2c1	PIK3CA C420R	binding	1 µM	remaining binding	71%
COc1cccc(CNC(=O)c2nc3scc(COCc4ccc(C(=O)O)cc4)c3c(=O)[nH]2)c1	Phosphatidylinositol 4,5-bisphosphate 3-kinase catalytic subunit alpha isoform (PIK3CA, Homo sapiens, UniProt P42336, I800L)	cell-free assay, competition with immobilised ligand	1 µM	remaining binding	77.2%
C=CC(=O)N(C)CCCCC(=O)N1CCN(c2nc(-c3cnc(N)nc3C(F)F)nc(N3CCOCC3)n2)CC1	PIK3CA	ligand displacement, TR-FRET		kinact	0.000127 s⁻¹
COc1cc(-c2cn(C3CCc4ccccc4N(CC(F)(F)F)C3=O)nn2)ccc1-n1ccc(C)n1 (centres unmarked)	PIK3CA E542K	cell-free assay, competition with immobilised ligand	1 µM	remaining binding	82%
F[C@@H]1CCN(c2nccc(-c3cnn4ncccc34)n2)C1	PIK3CA M1043I	binding	1 µM	remaining binding	100%
CC(=O)Oc1ccc(-c2coc3c4c(c(CC=C(C)C)c(OC(C)=O)c3c2=O)OC(C)(C)C=C4)cc1OC(C)=O	PIK3CA E545K	enzyme activity, inhibitor, ADP detection	10 µM	remaining activity	37.6%
Cn1nc(C(F)(F)F)cc1-c1cnc(N2CCc3cc(S(=O)(=O)Nc4c(F)cc(Cl)cc4F)cc(N4CCCC4=O)c32)nc1	PIK3CA H1047L	cell-free assay, competition with immobilised ligand	1 µM	remaining binding	94%
O=C(CSc1nc2nccnc2c(=O)n1CCc1ccccc1)Nc1ccccc1	PIK3CA	enzyme activity, inhibitor	10 µM	inhibition	< 20%
Cc1cnn2ncc(-c3ccnc(N(C)C)n3)c2c1	PIK3CA E545A	binding	1 µM	remaining binding	100%
O=C(O)[C@@H]1[C@@H](Cn2nnc3ccccc3c2=O)CC[C@H]1C(=O)c1ccc(OCCC2CCOCC2)cc1	PIK3CA	cell-free assay, competition with immobilised ligand	1 µM	remaining binding	100%
C=CC(=O)NCCCCC(=O)N1CCN(c2nc(-c3cnc(N)nc3C(F)F)nc(N3CCOCC3)n2)CC1	PIK3CA	cell-free assay, TR-FRET		kinact/KI	16400 M⁻¹ s⁻¹
Cc1nc(Cc2cccc(C(F)(F)F)c2)sc1-c1ccc(C(N)=O)nc1	PIK3CA E545A	cell-free assay, competition with immobilised ligand	1 µM	remaining binding	100%
CN(C)c1nccc(-c2cnc3ncccn23)n1	PIK3CA C420R	binding	1 µM	remaining binding	58%
